Results published in the EternaBench riboswitch data.

How the values were obtained:
MS2 coat protein [1] = test: apparent Kd, MS2 coat protein; higher = weaker binding; RNA-MaP array; tryptophan 2.4 mM where present
Outline: (§1)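 Stalled E. coli RNA polymerase produced the designs on Illumina sequencing-chip clusters. SNAP-549-labelled MS2 coat protein was added from 0.7 or 1.5 nM, doubling to 3 µM, without and then with constant ligand, in 100 mM Tris-HCl pH 7.5, 80 mM KCl, 4 mM MgCl2, BSA, DTT, yeast tRNA and Tween-20. The apparent Kd is the median of filtered per-cluster fits of green signal normalised to red-channel RNA signal and control-cluster median Fmax.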

MS2 coat protein [2] = test: apparent Kd, MS2 coat protein; higher = weaker binding; RNA-MaP array; theophylline 2 mM where present
Outline: as §1

[3] = designed as: OFF switch for tryptophan, no ligand
[4] = ligand present: tryptophan, designed as: OFF switch for tryptophan
[5] = designed as: ON switch for tryptophan, no ligand
[6] = ligand present: tryptophan, designed as: ON switch for tryptophan
[7] = designed as: OFF switch for theophylline, no ligand
[8] = ligand present: theophylline, designed as: OFF switch for theophylline

Sequence	apparent Kd (MS2 coat protein [1]; [3])	apparent Kd (MS2 coat protein [1]; [4])	apparent Kd (MS2 coat protein [1]; [5])	apparent Kd (MS2 coat protein [1]; [6])	also measured
ACAUGAGCAUCAGCCAUGUGUAUGACAUGACGAGGACCGGUACGGCCGCCACUCGACAUGAGGAUCACCCAUGUUGAGGAUCACA	10.9 nM	14.7 nM			
GGUUACUCUACGGCCGCCACUGAUUAUUUAUAAUCCUGUACAUAAACAUGAGGAUCACCCAUGUACAGGACCGGGUAGUGUAACC			33.8 nM	29.4 nM	
UUAUGCAGGUCGGCCGCCACUACACACAUGAGGAUCACCCAUGUAGUUACUGGGUGAAGUGGCAGUAGGACCGGGACCUGCAUAC			553 nM	316 nM	
CUGUACAUCUCGGCCGCCACUGCUGACAUGGGAGUCACCCAUGUCCACAUGAGGAUCACCCAUGUCAGGACCGGGAGGUGUGCAG			49.8 nM	255 nM	
UGUCAGCGAAAGUUGACAUGUCUUACCGGUCGAGGACCGGUACGGCCGCCACUCGAUCUCUCGCACAUGAGGAUCACCCAUGUCG			12.7 nM	11.2 nM	
ACAUGAGGAUCACCCAUGUGCAUGAUGAUCCGAGGACCGGUACGGCCGCCACUCGUCAUGAUGAUCUUUCAUGUUUGUCGCGCGC			329 nM	429 nM	
AAAUAAUAUUAAUUAAUUAUAUUAUUCUGACGAGGACCGGUACGGCCGCCACUCGGCCCAUGGUACAUGAGGAUCACCCAUGUCU			17.6 nM	13.6 nM	
AAUGUAUGGCACAUGAGGAUCACCCAUGUGCGAGGACCGGUACGGCCGCCACUCGGUCCUGGGAACUUAUUACUAUACAUUAAUG	11.9 nM	23.3 nM			
CUCAUCCACGCGGCCGCCACUAUAUUGUGGUGCGUAUGUGUCGUAAUACAUGAGGAUCACCCAUGUAGGACCGGGCGUGGAUGAG	10.8 nM	20.4 nM			
AGCCGGAUUACGGCCGCCACUGUAGACGUGACGAAAGUCGCGUCAACAUGAGGAUCACCCAUGUACAGGACCGGGUGGUCGGGCG			161 nM	27.5 nM	
AUGUACAUGACGGCCGCCACUACACUGAAAGUGGUCCAGAACAUGAGGAUCACCCAUGUAUCAAGUAGGACCGGGUCAUGUACAU	361 nM	380 nM			
GGCACAUAGUCGGCCGCCACUAGUGGGAAAUGGGAGAACAUGAGGAUCACCCAUGUAUUAUAGCCUAGGACCGGGACUAUGUGCC	74.8 nM	105 nM			
AAGACCAGGAGGUGAUCCUAACUGGUCCAACGAGGACCGGUACGGCCGCCACUCGAAUAAACAUGAGGAUCACCCAUGUAAUAAU			98.1 nM	225 nM	
GGAUGCGGCACGGCCGCCACUGCGGUGGUGUGACAUGAGGAUCACCCAUGUUGUCAUGCGGCCCUUAGGACCGGGUGGCGUGUCC	46.4 nM	47 nM			
ACACCAUACAUGAGGAUCACCCAUGUUACACGAGGACCGGUACGGCCGCCACUCGAAUUCAGGAAACCUCGGAUAAUAUUGUGAA			25.9 nM	33.2 nM	
UGUACCAUGUCGGCCGCCACUCAUGAUAAACAUGAGGAUCACCCAUGUGGCGUCAAAGACGCUAUGAGGACCGGGACAUGGUACU			13.2 nM	10.6 nM	
GGGUACAUCGCGGCCGCCACUUAUGUAAAUACAUGAGGAUCACCCAUGUCGAUGGAGACAUCGGAAAGGACCGGGUGAUGUACCG			198 nM	47.5 nM	
AGAUGAGUCACGGCCGCCACUCACUACAGGUUCACCCUUGGUUAACAUGAGGAUCACCCAUGUGGGAGGACCGGGUGAUGAGCAU	19.9 nM	25.1 nM			
GUAGCGACGGCGGCCGCCACUCACAGGUGAGGGUAGACCAACCUUCACAUGAGGAUCACCCAUGUGAGGACCGGGCUGUCGCUAC	90.9 nM	146 nM			
AUUCAUGGAAACAUGACAUAGGGAUCUAUCCGAGGACCGGUACGGCCGCCACUCGCGUGGAGGCACAUGAGGAUCACCCAUGUUA			278 nM	432 nM	
UCUUUCUUUGUAGAUACCAGCAUGUUAAGUUUCUUUUGACAUGAGGAUCACCCAUGUACAUGCCCUUGGCAGCUACAUUUUCUUU					apparent Kd (MS2 coat protein [2]; designed as: ON switch for theophylline, no ligand): 15.2 nM; apparent Kd (MS2 coat protein [2]; ligand present: theophylline, designed as: ON switch for theophylline): 16.5 nM
UGACAUUGCUGCGAUACCAGACAUGAGGAUCACCCAUGUACCAAGGUACGAAAAUAACAUGUCCCUUGGCAGCGCAGCAAUGUCU					apparent Kd (MS2 coat protein [2]; [7]): 12.6 nM; apparent Kd (MS2 coat protein [2]; [8]): 254 nM
AGCAACAAGUCGGCCGCCACUCAUUUAACAUGAGGAUCACCCAUGUGAAUAACAUGGUUGUAAUAGAGGACCGGGACAGUUGCAU			119 nM	574 nM	
AGACAUGAGGAUCACCCAUGUAGUACGGAUACCAGAUCCAGAUUUAUCCCUUGGCAGCUGUGGUACAGCGUUGCAACGCUCCUAG					apparent Kd (MS2 coat protein [2]; [7]): 17.5 nM; apparent Kd (MS2 coat protein [2]; [8]): 17.5 nM
UACAUGAGGAUCACCCAUGUGGCGGAUGAUACCAGUAUGGUGACAUACCCUUGGCAGCAUGCUAUGAGGAUCACCCAUGUGUGCA					apparent Kd (MS2 coat protein [2]; [7]): 85.3 nM; apparent Kd (MS2 coat protein [2]; [8]): 166 nM
AAAACACAUGAGGAUCACCCAUGUCAUGAUACCAGUCCACAUGAGGACCCUUGGCAGCAUAAAAUGGGUAACAUGAGGAUAACCC					apparent Kd (MS2 coat protein [2]; [7]): 29.6 nM; apparent Kd (MS2 coat protein [2]; [8]): 82.8 nM
